According to ChEMBL document CHEMBL1156913, “Design and synthesis of anti-breast cancer agents from 4-piperazinylquinoline: a hybrid pharmacophore approach” (Bioorg Med Chem, 2010):
The source made the active and inactive calls. The calls are words filed in the database; no cut-off is given here.

Tests used:
[1] = Cytotoxicity against human 184B5 cells after 48 hrs by SRB assay; type: cell-based
Procedure, shortened: (§1)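 5000–10,000 cells/well preincubated 24 h at 37 °C, 5% CO2, with TCA-fixed time-zero wells. Fivefold serial dilutions (100 to 0.0064 µM) and a DMSO-matched medium control, exposed 48 h. Fixed in 10% TCA for 60 min at 4 °C, stained with 0.4% SRB in 1% acetic acid, solubilized in 10 mM Tris base, read at 515–564 nm. GI50 from variable-slope sigmoidal fits; triplicates, at least two independent experiments.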

[2] = Cytotoxicity against human MCF10A cells after 48 hrs by SRB assay; type: cell-based, MCF-10A; procedure, shortened: as §1
MDA-MB-468 = assay: Cytotoxicity against human MDA-MB-468 cells after 48 hrs by SRB assay; type: functional; settings: MDA-MB-468, 48 h; procedure, shortened: as §1
MCF7 [3] = assay: Cytotoxicity against human MCF7 cells after 48 hrs by SRB assay; type: functional; settings: MCF7, 48 h; procedure, shortened: as §1
MCF7 [4] = assay: Induction of apoptosis in human MCF7 cells assessed as cell death at 40 uM after 24 hrs; type: functional
Procedure, shortened: (§2)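 MCF7 cells grown in RPMI 1640 with 10% FBS and 2 mM L-glutamine at 37 °C, 5% CO2. Treated 24 h, with DMSO-only medium as negative control. 2.0 × 10⁶ cells harvested, fixed in ice-cold 70% ethanol at −20 °C, and stained 30 min at 37 °C with PI mix (100 µg/mL PI, RNase A, 0.3% NP-40, 0.1% sodium citrate). DNA content read by flow cytometry; apoptotic fraction taken from DNA histograms.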

MCF7 [5] = assay: Induction of apoptosis in human MCF7 cells assessed as cell death at 20 uM after 24 hrs; type: functional; procedure, shortened: as §2
MCF-10A = assay: Cell cycle arrest in human MCF10A cells assessed as decrease in at S phase at 20 uM by flow cytometry; type: functional, cell-based
Procedure, shortened: (§3)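 MCF7 (RPMI 1640, 10% FBS, 2 mM L-glutamine) or MCF10A (mammary epithelial basal medium plus MEGM supplements) treated 24 h at 20 or 40 µM with DMSO vehicle controls. 2.0 × 10^6 cells fixed in ice-cold 70% ethanol at -20 °C, then stained 30 min at 37 °C with 100 µg/mL PI, RNase A, 0.3% NP-40 and 0.1% sodium citrate. Phase fractions taken from DNA-content histograms.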

MCF7 [6] = assay: Cell cycle arrest in human MCF7 cells assessed as accumulation at G1/G0 phase at 20 uM by flow cytometry; type: functional; procedure, shortened: as §3
MCF7 [7] = assay: Cell cycle arrest in human MCF7 cells assessed as accumulation at G1/G0 phase at 40 uM by flow cytometry; type: functional; procedure, shortened: as §3
MCF7 [8] = assay: Cell cycle arrest in human MCF7 cells assessed as accumulation at S phase at 20 uM by flow cytometry; type: functional; procedure, shortened: as §3
MCF7 [9] = assay: Cell cycle arrest in human MCF7 cells assessed as accumulation at S phase at 40 uM by flow cytometry; type: functional; procedure, shortened: as §3
MCF7 [10] = assay: Cell cycle arrest in human MCF7 cells assessed as accumulation at G2/M phase at 20 uM by flow cytometry; type: functional; procedure, shortened: as §3
MCF7 [11] = assay: Cell cycle arrest in human MCF7 cells assessed as accumulation at G2/M phase at 40 uM by flow cytometry; type: functional; procedure, shortened: as §3
MCF7 [12] = assay: Induction of apoptosis in human MCF7 cells assessed as cell death; type: functional, cell-based

| SMILES | GI50 at 48 h [1] [µM] | GI50 at 48 h [2] [µM] | GI50 (MDA-MB-468) [µM] | GI50 (MCF7 [3]) [µM] | further results |
| --- | --- | --- | --- | --- | --- |
| CCN(CC)CCCC(C)Nc1ccnc2cc(Cl)ccc12 (stereo unspecified) [CHLOROQUINE] | 76.1 | 81.3 | – | – | – |
| NC(=S)N/N=C1/C(=O)N(CN2CCN(c3ccnc4cc(C(F)(F)F)ccc34)CC2)c2cccc(Br)c21 | 26.4 | 30.6 | 30.4 | 50.6 | – |
| NC(=S)N/N=C1/C(=O)N(CN2CCN(c3ccnc4cc(Cl)ccc34)CC2)c2cc(Cl)ccc21 | 41.3 | 64.6 | 26.5 | 22.5 | – |
| NC(=S)N/N=C1\C(=O)Nc2cc(Br)ccc21 | 34.9 | 32 | 18.6 | 17.9 | – |
| O=C1C(=O)N(CN2CCN(c3ccnc4cc(C(F)(F)F)ccc34)CC2)c2cc(Br)ccc21 | 21.8 | 24.4 | 24.8 | 28.1 | – |
| NC(=S)N/N=C1\C(=O)Nc2cccc(Br)c21 | 22.6 | 21.4 | 21.2 | 14.8 | – |
| NC(=S)N/N=C1/C(=O)N(CN2CCN(c3ccnc4cc(C(F)(F)F)ccc34)CC2)c2cc(Br)ccc21 | 21.4 | 26.9 | 39.6 | 35.5 | – |
| NC(=S)N/N=C1/C(=O)N(CN2CCN(c3ccnc4cc(C(F)(F)F)ccc34)CC2)c2cc(Cl)ccc21 | 20.1 | 38.8 | 11 | 24.6 | – |
| O=C1C(=O)N(CN2CCN(c3ccnc4cc(Cl)ccc34)CC2)c2cc(Cl)ccc21 | 47.5 | 67.8 | 36.6 | 26.1 | – |
| NC(=S)N/N=C1/C(=O)N(CN2CCN(c3ccnc4cc(C(F)(F)F)ccc34)CC2)c2cccc(Cl)c21 | 87.8 | 51.7 | 23 | 21.6 | Activity (MCF7 [4]): Active; Activity (MCF7 [5]): Active; Activity (MCF-10A): inactive; Activity (MCF7 [6]): 64%; Activity (MCF7 [7]): 65%; Activity (MCF7 [8]): 17%; Activity (MCF7 [9]): 16%; Activity (MCF7 [10]): 12%; Activity (MCF7 [11]): 11% |
| NC(=S)N/N=C1/C(=O)N(CN2CCN(c3ccnc4cc(C(F)(F)F)ccc34)CC2)c2ccccc21 | 20.2 | 22.6 | 10.3 | 13.9 | – |
| O=C1C(=O)N(CN2CCN(c3ccnc4cc(Cl)ccc34)CC2)c2ccccc21 | 71.7 | 45.9 | 37.9 | 48.3 | – |
| NC(=S)/N=N/c1c(O)[nH]c2ccccc12 | 60.4 | 88.8 | 35.5 | 36.9 | – |
| O=C1C(=O)N(CN2CCN(c3ccnc4cc(Cl)ccc34)CC2)c2cc(Br)ccc21 | 33.2 | 17.9 | 35.8 | 17.6 | – |
| O=C1C(=O)N(CN2CCN(c3ccnc4cc(Cl)ccc34)CC2)c2cccc(Br)c21 | 49 | 65.6 | 15.9 | 15.1 | Activity (MCF7 [4]): 10%; Activity (MCF7 [5]): 6%; Activity (MCF-10A): inactive; Activity (MCF7 [6]): 63%; Activity (MCF7 [7]): 64%; Activity (MCF7 [8]): 18%; Activity (MCF7 [9]): 14%; Activity (MCF7 [10]): 14%; Activity (MCF7 [11]): 12%; Activity (MCF7 [12]): Dose-dependent effect |
| NC(=S)N/N=C1/C(=O)N(CN2CCN(c3ccnc4cc(Cl)ccc34)CC2)c2ccccc21 | 28.8 | 27.7 | 20.6 | 23 | – |
| O=C1C(=O)N(CN2CCN(c3ccnc4cc(C(F)(F)F)ccc34)CC2)c2ccccc21 | 43.9 | 70 | 15.3 | 34 | – |
| NC(=S)N/N=C1/C(=O)N(CN2CCN(c3ccnc4cc(Cl)ccc34)CC2)c2cc(Br)ccc21 | 13.1 | 22.1 | 11.2 | 11.4 | – |
| O=C1C(=O)N(CN2CCN(c3ccnc4cc(C(F)(F)F)ccc34)CC2)c2cccc(Cl)c21 | 47.4 | 24 | 28.4 | 16.9 | – |
| NC(=S)N/N=C1\C(=O)Nc2cccc(Cl)c21 | 25.9 | 28.7 | 24 | 30.2 | – |
| NC(=S)N/N=C1/C(=O)N(CN2CCN(c3ccnc4cc(Cl)ccc34)CC2)c2cccc(Cl)c21 | 20.7 | 19.8 | 57.6 | 57.5 | – |
| NC(=S)N/N=C1/C(=O)N(CN2CCN(c3ccnc4cc(Cl)ccc34)CC2)c2cccc(Br)c21 | 46.4 | 29.4 | 40.4 | 46.6 | – |
| O=C1C(=O)N(CN2CCN(c3ccnc4cc(C(F)(F)F)ccc34)CC2)c2cc(Cl)ccc21 | 25.2 | 32.8 | 26.1 | 15.8 | – |
| O=C1C(=O)N(CN2CCN(c3ccnc4cc(Cl)ccc34)CC2)c2cccc(Cl)c21 | 77.7 | 25.6 | 37.8 | 39.1 | – |
| NC(=S)N/N=C1\C(=O)Nc2cc(Cl)ccc21 | 40.8 | 48.5 | 17.7 | 17.2 | – |
| O=C1C(=O)N(CN2CCN(c3ccnc4cc(C(F)(F)F)ccc34)CC2)c2cccc(Br)c21 | 49.7 | 37.9 | 52.2 | 66.8 | – |
